For eight molecules, Activity and MIC results are on record in ChEMBL document CHEMBL1151255, “Cyclic peptides from a Ruegeria strain of bacteria associated with the sponge Suberites domuncula” (2004).

For one assay, the system named is Saccharomyces cerevisiae. As to the kind of experiment: Antimicrobial activity against Saccharomyces cerevisiae. The assay is classed as functional, organism-based. Summed up: (§1)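 MIC by twofold serial dilution in duplicate, top concentration 50 μg/mL. Test strains were B. subtilis subsp. spizizenii DSM 347, E. coli DSM 498 and S. cerevisiae DSM 70449. Growth was scored after 48 h at each strain's optimal growth temperature. Gentamycin and nystatin served as controls.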

The next assay relates to Bacillus spizizenii. In words: Antimicrobial activity against Bacillus subtilis subsp. spizizenii. The assay is classed as functional. Summed up:
as §1

For the next assay, the system named is Escherichia coli. In words: Antimicrobial activity against Escherichia coli. The assay is classed as functional, organism-based. The essentials: as §1

Values after ≈ are worked out from the molar mass of the structure shown. Active and inactive are the calls of the source. No cut-off for these calls is given here. Where a SMILES comes first, the peptide text is derived from it.

As for `O=C1NCC(=O)N2CCC[C@@H]12`, the result with Saccharomyces cerevisiae, in the assay on Bacillus spizizenii and with Escherichia coli was inactive.

Take `C[C@@H]1NC(=O)[C@@H]2C[C@@H](O)CN2C1=O`: the result in the assay on Saccharomyces cerevisiae, in the assay with Bacillus spizizenii and in the assay on Escherichia coli was inactive.

Turning to `O=C(O)CC[C@@H]1NC(=O)[C@@H]2CCCN2C(=O)CNC1=O` (cyclo(Glu-Gly-Pro)), the result in the assay with Saccharomyces cerevisiae and in the assay with Escherichia coli was inactive. Besides, the lowest concentration to inhibit growth in the assay with Bacillus spizizenii (MIC) was 50 µg/mL (≈ 177 µM).

Regarding `O=C1[C@@H]2C[C@@H](O)CN2C(=O)[C@@H]2CCCN12`, the result with Saccharomyces cerevisiae, in the assay on Bacillus spizizenii and in the assay with Escherichia coli was inactive.

As to `O=C1CCCNC(=O)CN1`, the outcome with Saccharomyces cerevisiae, in the assay with Bacillus spizizenii and with Escherichia coli was inactive.

As for `O=C(O)CC[C@@H]1NC(=O)[C@@H]2CCCN2C(=O)[C@H](CO)NC(=O)CNC1=O` (cyclo(EGSP)), the result in the assay with Saccharomyces cerevisiae and with Escherichia coli was inactive. In the assay with Bacillus spizizenii, the MIC was 25 µg/mL (≈ 67.5 µM).

As to `C[C@@H]1NC(=O)[C@H]2C[C@@H](O)CN2C1=O`, the result in the assay with Saccharomyces cerevisiae, in the assay with Bacillus spizizenii and in the assay on Escherichia coli was inactive.

On to `O=C(O)CC[C@@H]1NC(=O)[C@@H]2CCCN2C(=O)[C@H](CCC(=O)O)NC(=O)[C@@H]2CCCN2C1=O` (cyclo(EPEP)), for which the result with Saccharomyces cerevisiae, in the assay on Bacillus spizizenii and with Escherichia coli was inactive.

Usually MIC stands for the least concentration at which growth counts as inhibited. High values mean a less susceptible organism, low ones a more susceptible organism.
